Experimental data from ChEMBL document CHEMBL1143402 (PLoS Med, 2006).

Columns and labels:
[1] = Plasma concentration in Mycobacterium bovis BCG infected tuberculosis mouse model at 5 mg/kg, po after 4 hrs; type: ADME, organism-based; design: dose 5 mg/kg, route oral
How it was run: (§1)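 The agent, dissolved or suspended in 5% gum arabic, was then given orally. At each time point, about 1 ml of blood was drawn from the abdominal post cava under ether into a heparinised syringe and centrifuged at 3,000 rpm, 5 °C. Plasma (0.1 ml) was mixed with 0.2 ml acetonitrile.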

[2] = Plasma concentration in Mycobacterium bovis BCG infected tuberculosis mouse model at 5 mg/kg, po after 0.5 hrs; type: ADME, organism-based; design: dose 5 mg/kg, route oral; how it was run: as §1
[3] = Plasma concentration in Mycobacterium bovis BCG infected tuberculosis mouse model at 5 mg/kg, po after 8 hrs; type: ADME, organism-based; design: dose 5 mg/kg, route oral; how it was run: as §1
[4] = Plasma concentration in Mycobacterium bovis BCG infected tuberculosis mouse model at 5 mg/kg, po after 16 hrs; type: ADME, organism-based; design: dose 5 mg/kg, route oral; how it was run: as §1
[5] = Plasma concentration in Mycobacterium bovis BCG infected tuberculosis mouse model at 5 mg/kg, po after 1 hr; type: ADME, organism-based; design: dose 5 mg/kg, route oral; how it was run: as §1
[6] = test system: Mycobacterium tuberculosis; experiment: Antimycobacterial activity against Mycobacterium tuberculosis Kurono infected ICR mouse assessed as reduction in viable lung bacterial count at 3.5 mg/kg, po administered once daily measured after 28 days; type: functional
How it was run: (§2)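 ICR mice infected via caudal vein with 8.6 × 10^4 CFU M. tuberculosis Kurono; after 28 d, stratified randomisation (n = 5/group), then oral dosing once daily for 28 d in 5% gum arabic, 2-fold dose series. Lungs homogenised in water, dilutions plated on 7H11 agar, colonies counted after 14 d at 37 °C; log10 CFU.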

[7] = Plasma concentration in Mycobacterium bovis BCG infected tuberculosis mouse model at 5 mg/kg, po after 2 hrs; type: ADME, organism-based; design: dose 5 mg/kg, route oral; how it was run: as §1
[8] = Stability in mouse liver microsomes; type: ADME, Microsome
How it was run: (§3)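 Liver microsomes (1 mg/ml protein) incubated with 100 µM drug, 2.5 mM NADPH and 2.5 mM NADH in 100 mM phosphate pH 7.4 with 1% DMSO. Run in duplicate, 2 h at 37 °C with shaking. Extracted with acetonitrile/ethyl acetate; analysed by HPLC and LC-ESI-MS/MS.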

[9] = Stability in rabbit liver microsomes; type: ADME, Oryctolagus cuniculus, Microsome; how it was run: as §3
[10] = Stability in monkey liver microsomes; type: ADME, Macaca mulatta, Microsome; conditions: rhesus monkey; how it was run: as §3
Salmonella typhimurium [11] = experiment: Toxic mutagenic effect in Salmonella Typhimurium TA98 in presence of rat liver microsomes after 48 hrs by bacterial reverse mutation test; type: toxicity, organism-based; conditions: salmonella enterica subsp. enterica serovar typhimurium
Salmonella typhimurium [12] = experiment: Toxic mutagenic effect in Salmonella Typhimurium TA1535 in presence of rat liver microsomes after 48 hrs by bacterial reverse mutation test; type: toxicity, organism-based; conditions: salmonella enterica subsp. enterica serovar typhimurium
Salmonella typhimurium [13] = experiment: Toxic mutagenic effect in Salmonella Typhimurium TA100 in presence of rat liver microsomes after 48 hrs by bacterial reverse mutation test; type: toxicity, organism-based; conditions: salmonella enterica subsp. enterica serovar typhimurium
Liver microsomes [14] = experiment: Stability in rat liver microsomes; type: ADME, Microsome; how it was run: as §3
[15] = test system: Mycobacterium tuberculosis; experiment: Antimycobacterial activity against Mycobacterium tuberculosis H37Rv in human THP1 cells after 4 hrs; type: functional, organism-based; conditions: THP-1
How it was run: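 PMA-differentiated human THP-1 macrophages infected 4 h with H37Rv, washed, then 20 µg/ml SM for 20 h to kill extracellular bacilli. Compound pulse for 4 h, washout, further 68-h culture. Lysis in 0.1% SDS, plating on 7H11 agar, colonies counted after 16 d at 37 °C; n = 3.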

Salmonella typhimurium [16] = experiment: Toxic mutagenic effect in Salmonella Typhimurium TA1537 in presence of rat liver microsomes after 48 hrs by bacterial reverse mutation test; type: toxicity, organism-based; conditions: salmonella enterica subsp. enterica serovar typhimurium
[17] = Stability in dog liver microsomes; type: ADME, Canis lupus familiaris, Microsome; how it was run: as §3
[18] = test system: Mycobacterium tuberculosis; experiment: Antimycobacterial activity against Mycobacterium tuberculosis Kurono infected po dosed immunocompromized BALB/c mouse assessed as reduction in viable lung bacterial count administered once daily; type: functional, organism-based
How it was run: (§4)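 From day 1, randomised by body weight (n = 5/group) and dosed orally once daily for 10 d, 10 to 0.313 mg/kg in 2-fold steps, in 5% gum arabic. Lung homogenates plated on 7H11 agar, colonies counted after 14 d; log10 CFU.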

Liver microsomes [19] = experiment: Stability in human liver microsomes; type: ADME, Microsome; how it was run: as §3
[20] = test system: Mycobacterium tuberculosis; experiment: Antimycobacterial activity against Mycobacterium tuberculosis Kurono infected po dosed BALB/c mouse assessed as reduction in viable lung bacterial count administered once daily; type: functional, organism-based; how it was run: as §4
CYP1A1/CYP1A2 = molecular target: T1, CYP1A1/CYP1A2 (Homo sapiens, UniProt P04798); experiment: Effect on CYP1A1/CYP1A2 in human liver assessed as 7-ethoxyresorufin O-deethylation at 100 uM relative to control; type: ADME, tissue-based; conditions: probe 7-ethoxyresorufin, read-out: Activity
T1 sequence (P04798 whole entry): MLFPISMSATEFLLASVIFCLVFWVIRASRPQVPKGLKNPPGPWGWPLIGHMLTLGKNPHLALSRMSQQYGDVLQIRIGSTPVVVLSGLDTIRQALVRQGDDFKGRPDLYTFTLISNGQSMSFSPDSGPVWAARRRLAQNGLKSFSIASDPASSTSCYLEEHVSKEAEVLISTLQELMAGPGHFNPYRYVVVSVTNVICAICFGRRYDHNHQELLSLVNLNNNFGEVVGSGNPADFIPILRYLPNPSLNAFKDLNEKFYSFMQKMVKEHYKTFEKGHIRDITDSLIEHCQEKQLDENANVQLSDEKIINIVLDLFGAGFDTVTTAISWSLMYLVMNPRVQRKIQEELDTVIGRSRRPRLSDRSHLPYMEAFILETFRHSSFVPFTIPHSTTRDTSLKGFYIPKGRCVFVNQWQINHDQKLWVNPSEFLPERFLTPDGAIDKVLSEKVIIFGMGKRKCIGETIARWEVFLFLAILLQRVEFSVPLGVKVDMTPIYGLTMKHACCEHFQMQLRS
How it was run: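 Human liver microsomes (0.1–0.5 mg protein) in 0.1 M phosphate pH 7.4 with 0.1 mM EDTA and NADPH-generating system. […] Metabolite formation by HPLC, in triplicate; mean expressed as % of control.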

[21] = AUC (0 to t) in human at 300 mg, po; type: ADME, organism-based; conditions: plasma
[22] = test system: Mycobacterium tuberculosis; experiment: Antimycobacterial activity against Mycobacterium tuberculosis Kurono infected ICR mouse assessed as reduction in viable lung bacterial count at 5 mg/kg, po administered once daily measured after 28 days; type: functional; how it was run: as §2
[23] = test system: Mycobacterium tuberculosis; experiment: Antimycobacterial activity against Mycobacterium tuberculosis Kurono infected ICR mouse assessed as reduction in viable lung bacterial count at 40 mg/kg, po administered once daily measured after 28 days; type: functional; how it was run: as §2
CYP2E1 = CYP2E1 (Homo sapiens, UniProt P05181); experiment: Effect on CYP2E1 in human liver assessed as chlorzoxazone 6-hydroxylation at 100 uM relative to control; type: ADME, tissue-based; conditions: probe chlorzoxazone, read-out: Activity
CYP2E1, sequence (P05181 whole entry): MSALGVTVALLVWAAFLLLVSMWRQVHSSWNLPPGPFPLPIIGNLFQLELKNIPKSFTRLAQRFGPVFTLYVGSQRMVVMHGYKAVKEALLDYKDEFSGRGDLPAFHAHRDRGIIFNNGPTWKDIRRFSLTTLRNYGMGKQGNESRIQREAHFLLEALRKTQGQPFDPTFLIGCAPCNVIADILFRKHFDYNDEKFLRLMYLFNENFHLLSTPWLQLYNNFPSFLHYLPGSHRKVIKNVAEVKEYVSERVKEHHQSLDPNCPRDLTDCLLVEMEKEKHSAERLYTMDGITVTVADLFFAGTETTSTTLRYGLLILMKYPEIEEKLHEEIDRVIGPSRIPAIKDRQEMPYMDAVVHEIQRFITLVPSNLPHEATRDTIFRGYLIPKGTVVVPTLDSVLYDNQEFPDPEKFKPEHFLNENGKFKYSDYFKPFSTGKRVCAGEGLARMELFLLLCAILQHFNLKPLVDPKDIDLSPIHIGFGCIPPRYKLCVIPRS

CYP2A6 = molecular target: T2, CYP2A6 (Homo sapiens, UniProt P11509); experiment: Effect on CYP2A6 in human liver assessed as coumarin 7-hydroxylation at 100 uM relative to control; type: ADME, tissue-based; conditions: probe coumarin, read-out: Activity
T2 sequence (P11509 whole entry): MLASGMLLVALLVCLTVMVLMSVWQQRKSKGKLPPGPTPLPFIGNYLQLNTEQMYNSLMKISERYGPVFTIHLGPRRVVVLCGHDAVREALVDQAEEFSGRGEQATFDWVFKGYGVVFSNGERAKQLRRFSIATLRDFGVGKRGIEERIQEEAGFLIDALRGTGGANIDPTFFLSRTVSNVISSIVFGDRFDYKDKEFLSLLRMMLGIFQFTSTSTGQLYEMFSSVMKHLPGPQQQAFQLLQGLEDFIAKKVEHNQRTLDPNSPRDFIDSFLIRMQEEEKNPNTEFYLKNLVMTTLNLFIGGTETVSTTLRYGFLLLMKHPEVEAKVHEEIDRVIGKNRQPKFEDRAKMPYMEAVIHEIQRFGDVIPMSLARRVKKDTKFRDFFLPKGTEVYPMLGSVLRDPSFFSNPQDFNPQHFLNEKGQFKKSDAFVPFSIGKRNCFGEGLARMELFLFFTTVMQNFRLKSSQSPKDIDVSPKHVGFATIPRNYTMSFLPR

[24] = Cmax in human at 850 mg, po; type: ADME, organism-based; design: dose 850 mg, route oral; conditions: in vivo
[25] = AUC (0 to t) in human at 850 mg, po; type: ADME, organism-based; conditions: plasma
[26] = test system: Mycobacterium tuberculosis; experiment: Antimycobacterial activity against Mycobacterium tuberculosis Kurono infected ICR mouse assessed as reduction in viable lung bacterial count at 160 mg/kg, po administered once daily measured after 28 days; type: functional; how it was run: as §2

CO[C@H]1/C=C/O[C@@]2(C)Oc3c(C)c(O)c4c(O)c(c(/C=N/N5CCN(C)CC5)c(O)c4c3C2=O)NC(=O)/C(C)=C\C=C\[C@H](C)[C@H](O)[C@@H](C)[C@@H](O)[C@@H](C)[C@H](OC(C)=O)[C@@H]1C [RIFAMPIN] showed a concentration at 4 h [1] of 3820 ng/mL, a concentration at 0.5 h [2] of 3330 ng/mL and a concentration at 8 h [3] of 3180 ng/mL. The concentration at 16 h [4] was 660 ng/mL, the concentration at 1 h [5] was 4490 ng/mL and the Activity [6] was 95%. The concentration at 2 h [7] was 4520 ng/mL.
For C[C@]1(COc2ccc(N3CCC(Oc4ccc(OC(F)(F)F)cc4)CC3)cc2)Cn2cc([N+](=O)[O-])nc2O1, the Activity [8] was “Stable”, the Activity [9] was “Stable” and the Activity [10] was “Stable”. The Activity (Salmonella typhimurium [11]) was “Non-toxic”, the Activity (Salmonella typhimurium [12]) was “Non-toxic” and the Activity (Salmonella typhimurium [13]) was “Non-toxic”. The Activity (Liver microsomes [14]) was “Stable”, the Activity [15] was “Dose-dependent effect” and the Activity (Salmonella typhimurium [16]) was “Non-toxic”. For the same molecule, the Activity [17] was “Stable”, the Activity [18] was “Dose-dependent effect” and the Activity (Liver microsomes [19]) was “Stable”. The Activity [20] was “Dose-dependent effect”.
In the case of O=c1cc(-c2ccccc2)oc2c1ccc1ccccc12 [ALPHA-NAPHTHOFLAVONE], the activity at 100 µM (CYP1A1/CYP1A2) is reported as 3.8%.
NNC(=O)c1ccncc1 [ISONIAZID] gave an AUC(0-t) [21] of 22900 ng·h/mL and an Activity [22] of 95%.
Molecule CN[C@@H]1[C@H](O[C@H]2[C@H](O[C@H]3[C@H](O)[C@@H](O)[C@H](N=C(N)N)[C@@H](O)[C@@H]3N=C(N)N)O[C@@H](C)[C@]2(O)C=O)O[C@@H](CO)[C@H](O)[C@H]1O [STREPTOMYCIN] has an Activity [23] of 95%.
In the case of CCN(CC)C(=S)S [DITIOCARB], the activity at 100 µM (CYP2E1) is reported as 55% and the activity at 100 µM (CYP2A6) is reported as 38.2%.
CC[C@@H](CO)NCCN[C@@H](CC)CO [ETHAMBUTOL] gave a Cmax [24] of 3700 ng/mL, an AUC(0-t) [25] of 13000 ng·h/mL and an Activity [26] of 95%.
In the case of NC(=O)c1cnccn1 [PYRAZINAMIDE], the Activity [26] is reported as 95%.
